ChEMBL document CHEMBL5724801, “EUbOPEN Chemogenomics Library - Multiplex” (2024)
Values joined by “and” are separate entries in the source; they are usually repeats but may differ in a detail not shown here. Equal entries are not always repeated.

Tested on: U2OS
Experiment: Multiplex assay against U2OS
Format: toxicity, cell-based
Settings: human
In short: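 On a CQ1 microscope at 37°C and 5% CO2, live cells were imaged after compound addition. They had been stained at seeding with Hoechst33342, BioTracker Green Microtubule Cytoskeleton Dye, MitoTracker Red and Annexin V Alexa Fluor 680. CellPathfinder machine-learning gating assigned cells to Hoechst high-intensity objects or normal cells, normal cells to healthy, pyknosed or fragmented nuclei, and pyknosed cells to mitotic or apoptotic. Tubulin, mitochondrial-mass and membrane-permeability phenotypes are per cents of healthy-nucleus cells.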

[1] = 12 h, 1 µM, compound concentration 1 uM
[2] = 12 h, 10 µM, compound concentration 10 uM
[3] = 24 h, 1 µM, compound concentration 1 uM
[4] = 24 h, 10 µM, compound concentration 10 uM
[5] = 48 h, 1 µM, compound concentration 1 uM
[6] = 48 h, 10 µM, compound concentration 10 uM

CC(C)(C)c1ccc(S(=O)(=O)Nc2ccc(Cl)cc2C(=O)c2cc[n+]([O-])cc2)cc1 [VERCIRNON]
Population Apoptotic (%) [1]: 77% and 100%
Population Fragmented Nuclei (%) [1]: 28% and 15%
Population Healthy Nuclei (%) [1]: 61% and 79%
Population Hoechst High Intensity Objects (%) [1]: 1% and 0%
Population Membrane Permeable-Phenotype (%) [1]: 8%
Population Mitochondria Different-Phenotype (%) [1]: 5% and 4%
Population Mitotic Cells (%) [1]: 22% and 0%
Population Normal (%) [1]: 98% and 99%
Population Pyknosed Nuclei (%) [1]: 10% and 5%
Population Tubulin-Different-Phenotype (%) [1]: 4% and 3%
Total Cell Count [1]: 307 and 156
Population Apoptotic (%) [2]: 77% and 50%
Population Fragmented Nuclei (%) [2]: 24% and 21%
Population Healthy Nuclei (%) [2]: 68% and 77%
Population Hoechst High Intensity Objects (%) [2]: 1% and 0%
Population Mitochondria Different-Phenotype (%) [2]: 2%
Population Mitotic Cells (%) [2]: 22% and 50%
Population Normal (%) [2]: 98% and 99%
Population Pyknosed Nuclei (%) [2]: 6% and 1%
Total Cell Count [2]: 266 and 123
Population Apoptotic (%) [3]: 89% and 92%
Population Fragmented Nuclei (%) [3]: 25% and 18%
Population Healthy Nuclei (%) [3]: 67% and 74%
Population Hoechst High Intensity Objects (%) [3]: 1% and 0%
Population Membrane Permeable-Phenotype (%) [3]: 8% and 2%
Population Mitochondria Different-Phenotype (%) [3]: 5% and 4%
Population Mitotic Cells (%) [3]: 10% and 7%
Population Normal (%) [3]: 98% and 99%
Population Pyknosed Nuclei (%) [3]: 7%
Population Tubulin-Different-Phenotype (%) [3]: 4% and 2%
Total Cell Count [3]: 357 and 183
Population Apoptotic (%) [4]: 76% and 71%
Population Fragmented Nuclei (%) [4]: 21% and 22%
Population Healthy Nuclei (%) [4]: 72%
Population Hoechst High Intensity Objects (%) [4]: 2% and 1%
Population Mitochondria Different-Phenotype (%) [4]: 1%
Population Mitotic Cells (%) [4]: 23% and 28%
Population Normal (%) [4]: 97% and 98%
Population Pyknosed Nuclei (%) [4]: 5% and 4%
Total Cell Count [4]: 297 and 160
Population Apoptotic (%) [5]: 82% and 84%
Population Fragmented Nuclei (%) [5]: 19% and 15%
Population Healthy Nuclei (%) [5]: 73% and 75%
Population Hoechst High Intensity Objects (%) [5]: 3% and 4%
Population Membrane Permeable-Phenotype (%) [5]: 5% and 7%
Population Mitochondria Different-Phenotype (%) [5]: 3% and 2%
Population Mitotic Cells (%) [5]: 17% and 15%
Population Normal (%) [5]: 96% and 95%
Population Pyknosed Nuclei (%) [5]: 6% and 9%
Population Tubulin-Different-Phenotype (%) [5]: 4% and 2%
Total Cell Count [5]: 515 and 296
Population Apoptotic (%) [6]: 79% and 77%
Population Fragmented Nuclei (%) [6]: 18% and 26%
Population Healthy Nuclei (%) [6]: 75% and 65%
Population Hoechst High Intensity Objects (%) [6]: 1% and 2%
Population Membrane Permeable-Phenotype (%) [6]: 2% and 8%
Population Mitochondria Different-Phenotype (%) [6]: 1% and 5%
Population Mitotic Cells (%) [6]: 20% and 22%
Population Normal (%) [6]: 98% and 97%
Population Pyknosed Nuclei (%) [6]: 5% and 8%
Population Tubulin-Different-Phenotype (%) [6]: 1% and 11%
Total Cell Count [6]: 414 and 215

COC[C@@H](c1ccc(C(F)(F)F)cc1)N1CCN(C2(C)CCN(C(=O)c3c(C)ncnc3C)CC2)C[C@@H]1C.O=C(O)/C=C\C(=O)O [VICRIVIROC MALEATE]
Population Apoptotic (%) [1]: 82% and 81%
Population Fragmented Nuclei (%) [1]: 34% and 21%
Population Healthy Nuclei (%) [1]: 54% and 67%
Population Hoechst High Intensity Objects (%) [1]: 4% and 2%
Population Membrane Permeable-Phenotype (%) [1]: 8% and 11%
Population Mitochondria Different-Phenotype (%) [1]: 4% and 14%
Population Mitotic Cells (%) [1]: 17% and 18%
Population Normal (%) [1]: 95% and 97%
Population Pyknosed Nuclei (%) [1]: 11% and 10%
Population Tubulin-Different-Phenotype (%) [1]: 3% and 7%
Total Cell Count [1]: 261 and 105
Population Apoptotic (%) [2]: 86% and 33%
Population Fragmented Nuclei (%) [2]: 26% and 28%
Population Healthy Nuclei (%) [2]: 65%
Population Hoechst High Intensity Objects (%) [2]: 1% and 2%
Population Membrane Permeable-Phenotype (%) [2]: 13% and 5%
Population Mitochondria Different-Phenotype (%) [2]: 3% and 6%
Population Normal (%) [2]: 98% and 97%
Population Pyknosed Nuclei (%) [2]: 8% and 6%
Population Tubulin-Different-Phenotype (%) [2]: 3% and 6%
Total Cell Count [2]: 270 and 91
Population Apoptotic (%) [3]: 77% and 93%
Population Fragmented Nuclei (%) [3]: 25% and 20%
Population Healthy Nuclei (%) [3]: 67% and 64%
Population Hoechst High Intensity Objects (%) [3]: 3% and 4%
Population Membrane Permeable-Phenotype (%) [3]: 5% and 10%
Population Normal (%) [3]: 96% and 95%
Population Pyknosed Nuclei (%) [3]: 7% and 15%
Population Tubulin-Different-Phenotype (%) [3]: 2% and 10%
Total Cell Count [3]: 301 and 111
Population Apoptotic (%) [4]: 80% and 83%
Population Fragmented Nuclei (%) [4]: 25%
Population Healthy Nuclei (%) [4]: 68%
Population Hoechst High Intensity Objects (%) [4]: 1%
Population Membrane Permeable-Phenotype (%) [4]: 3% and 4%
Population Mitochondria Different-Phenotype (%) [4]: 3% and 2%
Population Mitotic Cells (%) [4]: 19% and 16%
Population Normal (%) [4]: 98%
Population Pyknosed Nuclei (%) [4]: 6%
Population Tubulin-Different-Phenotype (%) [4]: 2% and 7%
Population Apoptotic (%) [5]: 78% and 93%
Population Fragmented Nuclei (%) [5]: 20% and 25%
Population Healthy Nuclei (%) [5]: 68% and 62%
Population Hoechst High Intensity Objects (%) [5]: 3% and 1%
Population Membrane Permeable-Phenotype (%) [5]: 3% and 13%
Population Mitochondria Different-Phenotype (%) [5]: 2% and 11%
Population Normal (%) [5]: 96% and 98%
Population Pyknosed Nuclei (%) [5]: 10% and 11%
Population Tubulin-Different-Phenotype (%) [5]: 1% and 10%
Total Cell Count [5]: 416 and 142
Population Apoptotic (%) [6]: 80% and 93%
Population Fragmented Nuclei (%) [6]: 19% and 18%
Population Healthy Nuclei (%) [6]: 70% and 68%
Population Hoechst High Intensity Objects (%) [6]: 2% and 5%
Population Membrane Permeable-Phenotype (%) [6]: 3%
Population Mitochondria Different-Phenotype (%) [6]: 2% and 6%
Population Normal (%) [6]: 97% and 94%
Population Pyknosed Nuclei (%) [6]: 9% and 12%
Population Tubulin-Different-Phenotype (%) [6]: 1% and 6%
